We go through one compound from ChEMBL document CHEMBL5338794, “Optimization of Orally Bioavailable Antileishmanial 2,4,5-Trisubstituted Benzamides” (J Med Chem, 2023).

Series [1] has as its system Plasma. The series can be described thus: Time during which plasma concentration exceeds EC50 for inhibition of proliferation of luciferase expressing Leishmania mexicana intracellular amastigotes cultured in mouse J774.A1 cells infected to CD-1 mouse at 10 mg/kg,po by LC-MS/MS analysis. Format: organism-based. To be noted: in vivo. The method, boiled down: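 Time that plasma concentration stays above the intracellular-amastigote EC50, read from the plasma profile after a single oral dose at 10 mg/kg in 20% PEG 400/80% (20% SBE-beta-CD in water).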

Series [2] can be described thus: AUC in CD-1 mouse at 10 mg/kg,po and measured upto 24 hrs by LC-MS/MS analysis. The series is classed as ADME, organism-based. Also noted: time < 24 hrs, dose 10 mg/kg, route po. To be noted: in vivo. A digest of the protocol:
(§1)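 Single oral dose to mice at 10 mg/kg, in 20% PEG 400/80% (20% SBE-beta-CD in water). Plasma concentration–time profile used for t1/2, Cmax, Tmax, AUC, CL, apparent Vd and bioavailability (F).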

A short description of series [3]: AUC in CD-1 mouse at 3 mg/kg,iv and measured upto 24 hrs by LC-MS/MS analysis. The series is classed as ADME, organism-based. Also noted: time < 24 hrs, dose 3 mg/kg, route iv. The note with it: in vivo. A digest of the protocol: (§2)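 Single intravenous dose to mice at 3 mg/kg. Plasma concentration–time profile used for t1/2, Cmax, AUC, clearance and steady-state volume of distribution.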

The subject of series [4] is Leishmania mexicana. The series can be described thus: Antileishmanial activity against Leishmania mexicana MNZY/BZ/62/M379 promastigotes infected in BALB/c mouse assessed as fold reduction in footpad lesion development by measuring lesion size at 50 mg/kg, po QD for 10 days administered at day 18 postinfection and measured at 5 weeks postinfection by caliper analysis. The series is classed as functional. The note with it: time 10 day. A digest of the protocol:
(§3)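 BALB/c mice, 5 per group, infected with L. mexicana by footpad injection. Vehicle or HCl salt of compound given by oral gavage at 50 mg/kg/day for 10 consecutive days from day 18 postinfection. Lesion size measured by caliper up to 5 weeks postinfection, reported as mean ± SD. Groups compared by Mann–Whitney.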

Series [5] has as its system Plasma. The series can be described thus: Time during which plasma concentration exceeds EC50 for inhibition of proliferation of luciferase expressing Leishmania mexicana intracellular amastigotes cultured in mouse J774.A1 cells infected to CD-1 mouse at 3 mg/kg,iv by LC-MS/MS analysis. The series is classed as organism-based. To be noted: in vivo.
Series [6] can be described thus: Volume of distribution in CD-1 mouse at 10 mg/kg,po and measured upto 24 hrs by LC-MS/MS analysis. The note with it: in vivo. Format: ADME, organism-based. The method, boiled down: as §1
Series [7] in a line: Half life in CD-1 mouse at 10 mg/kg,po and measured upto 24 hrs by LC-MS/MS analysis. The series is classed as ADME, organism-based. To be noted: in vivo. A digest of the protocol: as §1
Series [8] can be described thus: Volume of distribution in CD-1 mouse at 3 mg/kg,iv and measured upto 24 hrs by LC-MS/MS analysis. The series is classed as ADME, organism-based. To be noted: in vivo. A digest of the protocol: as §2
Series [9] is described as follows: Metabolic stability in CD-1 mouse liver microsomes assessed as half life at 1 uM and measured upto 60 mins in presence of NADPH regenerating system by LC-MS/MS analysis. The series is classed as ADME, Microsome. To be noted: 1 h. The method, boiled down:
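Half-life and intrinsic clearance determined by incubation with mouse liver microsomes.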
On the technique in general: Liver microsomes are a subcellular fraction often used to study metabolism.

Series [10] can be described thus: Clearance in CD-1 mouse at 10 mg/kg,po and measured upto 24 hrs by LC-MS/MS analysis. Format: ADME, organism-based. To be noted: in vivo. The method, boiled down:
as §1

Series [11] has as its system Leishmania mexicana. The series can be described thus: Antileishmanial activity against Leishmania mexicana MNZY/BZ/62/M379 promastigotes infected in BALB/c mouse assessed as footpad lesion development at 50 mg/kg, po QD for 10 days administered at day 18 postinfection and measured after 5 weeks postinfection by caliper analysis. Format: functional, organism-based. The note with it: time 10.0 day. A digest of the protocol: as §3

The nature of series [12]: Oral bioavailability in CD-1 mouse at 10 mg/kg and measured upto 24 hrs by LC-MS/MS analysis. Format: ADME, organism-based. To be noted: in vivo. The method, boiled down: as §1
Series [13] deals with Leishmania mexicana. The series can be described thus: Antileishmanial activity against renilla luciferase-expressing Leishmania mexicana promastigotes infected in mouse J774.A1 cells assessed as inhibition of intracellular amastigotes growth incubated for 96 hrs by Renilla luciferase assay. Format: functional, organism-based. To be noted: J774.A1, 96 h.
The next series relates to BJ. The series can be described thus: Cytotoxicity against human BJ cells assessed as reduction in cell viability incubated for 72 hrs by Cell TiterGlo assay. Format: functional, cell-based. On the technique in general: In ATP-based viability assays light output follows the ATP content of the culture.
A short description of series [14]: Cmax in CD-1 mouse at 3 mg/kg,iv and measured upto 24 hrs by LC-MS/MS analysis. Format: ADME, organism-based. On the set-up: dose 3 mg/kg, time < 24 hrs, route iv. To be noted: in vivo. The method, boiled down:
as §2

The nature of series [15]: Tmax in CD-1 mouse at 10 mg/kg,po and measured upto 24 hrs by LC-MS/MS analysis. To be noted: in vivo. The series is classed as ADME, organism-based. The method, boiled down: as §1
The nature of series [16]: Clearance in CD-1 mouse at 3 mg/kg,iv and measured upto 24 hrs by LC-MS/MS analysis. The series is classed as ADME, organism-based. To be noted: in vivo. A digest of the protocol: as §2
Series [17] can be described thus: Cmax in CD-1 mouse at 10 mg/kg,po and measured upto 24 hrs by LC-MS/MS analysis. To be noted: in vivo. Format: ADME, organism-based. Also noted: dose 10 mg/kg, time < 24 hrs, route po. The method, boiled down:
as §1

Series [18] in a line: Half life in CD-1 mouse at 3 mg/kg,iv and measured upto 24 hrs by LC-MS/MS analysis. To be noted: in vivo. The series is classed as ADME, organism-based. The method, boiled down:
as §2

Series [19] can be described thus: Kinetic aqueous solubility of the compound in PBS at pH 7.4 incubated for 18 hrs by LC-MS analysis. The series is classed as physicochemical. To be noted: read-out: Kinetic_solubility.

In brackets after ≈: the same amount, converted by molar mass. Activity calls are given as the source filed them. The calls are words filed in the database; no cut-off is given here.

A word on the AUC: it is concentration integrated over time. Read a low AUC as low exposure. As a reminder, the CL/F is the apparent clearance, not corrected for the fraction that reaches the circulation. As usually defined, the EC50 is the concentration that produces a half-maximal response. As a reminder, the Cmax is the maximum level reached in the sampled fluid or tissue. Broadly, the Tmax is the time from dosing to the highest level. On to `O=C(Nc1ccc(Cl)c(Cl)c1)c1ccc(N2CCNCC2)c([N+](=O)[O-])c1`, for which the “T>EC50” value in the series with Plasma [1] is 5.5 h; in the series with Plasma [5], 1.5 h. Besides, the AUC in [2] worked out at 7.82 µM·h; in series [3], 2.85 µM·h. The “fold change (FC)” value in the series with Leishmania mexicana [4] is reported as 10. Also, the Vd in series [6] was 6.8 L/kg; in series [8], 9.3 L/kg. The t1/2 stood at 3.6 h in [7], 1.92 h in series [9] and 3.4 h in [18]. The CL/F in series [10] was 53.5 mL/min/kg. For the same compound, the outcome in the series with Leishmania mexicana [11] was inactive. In addition, the F in series [12] was 80%. The EC50 is 0.7 µM in the series with Leishmania mexicana [13] and 15 µM in the series on BJ. The Cmax was found to be 1950 nM in [14] and 1000 nM in [17]. The time to peak (Tmax) in series [15] came out at 2 h. The CL in series [16] amounted to 42.8 mL/min/kg. In series [19], the solubility kinetic at 18 h was found to be 46 µM (≈ 18.2 µg/mL).
